Source: article PMC9425296 (Journal of the American Chemical Society, 2022)
*1 amine or outer side, *2 acyl side, *3 side chain or, on linkers, in order; H or OH if unused. Where a SMILES comes first, the peptide text is derived from it. Bridges are numbered along the chain shown (N, C = ends). [ ]: non-standard residue; d: D form. X1 = O=C([C@@H]1C[C@H](SCc2cccc(C[*:3])c2)CN1[*:1])[*:2]

What was measured:
[1] = system: OVCAR8 cells (p62, LC3B, GABARAP); experiment: Western blot of autophagy markers in OVCAR8 cells; assay type: cell-based; conditions: OVCAR8, 25 μM peptide plus 10 μM cisplatin, 48 h
[2] = system: five human paralogs in the GABARAP/LC3 family (GABARAP, GABARAP-L1, GABARAP-L2, LC3A, LC3B); experiment: FP binding across human LC3/GABARAP paralogs; conditions: fluorescein-tagged peptide
Method in brief: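 Fluorescence polarization with N-terminally fluorescein-labelled peptides titrated against each recombinant protein (GABARAP, GABARAP-L1, GABARAP-L2, LC3A, LC3B). Kd values come from the FP binding data. Results are the average and standard error of the mean of three or more independent trials.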

CC(C)C[C@H](NC(=O)[C@@H]1CSCc2cccc(c2)CS[C@H]2C[C@@H](C(=O)N[C@@H](Cc3ccc(O)cc3)C(=O)N[C@@H]([C@@H](C)O)C(=O)N[C@@H](Cc3c[nH]c4ccccc34)C(=O)N[C@@H](CCC(=O)O)C(=O)N1)N(C(=O)[C@H](C)NC(=O)[C@@H](N)CC(=O)O)C2)C(=O)N[C@@H](C)C(=O)N[C@@H](Cc1c[nH]c2ccccc12)C(=O)N1CCC[C@H]1C(N)=O [MP3-meta] (H-DA[X1]YTWECLAWP-NH2; thioether 3-8; N-terminus and C-terminus assumed)
LC3B-I level compared to cells treated with cisplatin alone [1]: increased LC3B-I
binding to GABARAP and GABARAPL1 (in words) [2]: low-to-mid nanomolar range
binding to GABARAP-L2, LC3A and LC3B (in words) [2]: mostly in the micromolar range
